Results on six molecules are retold here after ChEMBL document CHEMBL2311493, “Focused pseudostatic hydrazone libraries screened by mass spectrometry binding assay: optimizing affinities toward γ-aminobutyric acid transporter 1” (J Med Chem, 2013).

Experiment [1] addresses Sodium- and chloride-dependent GABA transporter 1 (Mus musculus) (UniProt P31648). The experiment can be described thus: Binding affinity to mouse GAT1 expressed in HEK293 cells membranes assessed as remaining [2H10]NO711 binding level at 10 uM using LC-ESI-MS/MS analysis by [2H10]NO711 binding inhibition assay. The format is cell membranes. The gist of the method:
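Membranes from HEK293 cells stably expressing mGAT1, ~0.1 mg/mL protein, in pH 7.1 phosphate buffer with 1 M NaCl and 1% DMSO final. A single aldehyde (10 μM) and hydrazine 10 (100 μM) were incubated 4 h at 37 °C with the target to form the hydrazone. NO711 marker (20 nM) was then added for 40 min. Bound marker was recovered by filtration, 1 M NaCl washes and MeOH elution, then quantified by LC-ESI-MS/MS against [²H₁₀]NO711 internal standard. Result is % remaining specific binding, n = 4.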

Experiment [2] addresses T1, Sodium- and chloride-dependent GABA transporter 1 (Mus musculus, UniProt P31648). The experiment in a line: Inhibition of [3H]GABA uptake at mouse GAT1 expressed in HEK293 cells after 25 mins by scintillation counting analysis. The format is cell-based. To be noted: read-out: pIC50 (converted).
Experiment [3] concerns the target T1, Sodium- and chloride-dependent GABA transporter 1. The experiment can be described thus: Binding affinity to mouse GAT1 expressed in HEK293 cells membranes using LC-ESI-MS/MS analysis by [2H10]NO711 binding inhibition assay. The format is cell membranes. The procedure, abridged:
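Full competition with NO711 marker (20 nM) on mGAT1 HEK293 membranes in pH 7.1 phosphate buffer containing 1 M NaCl. Eight competitor concentrations, triplicate points. Bound marker was quantified by LC-ESI-MS/MS. Specific binding is total minus nonspecific. IC50 came from a one-site nonlinear fit and was converted to Ki by Cheng–Prusoff. pKi is mean ± SEM of at least three experiments.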

What is called Ki is a measure of affinity in units of concentration, obtained from inhibition or displacement. Read a low Ki as tighter binding.

As to `O=C(O)C1CCCN(CCN/N=C/c2ccccc2-c2cccc(F)c2F)C1` (stereo not drawn), the Activity in experiment [1] is less than 5%. The IC50 in experiment [2] is 1500 nM. The molecule also gave a Ki in experiment [3] of 204 nM.
The like results for `O=C(O)C1CCCN(CCN/N=C/c2ccccc2-c2ccc(F)cc2F)C1` (stereo not drawn) were, in that order, less than 5%, 129 nM and 35.6 nM.
Taken in the same sequence, the figures for `Cc1ccc(-c2ccccc2/C=N/NCCN2CCCC(C(=O)O)C2)c(C)c1` (stereo not drawn) were less than 5%, 836 nM and 73.3 nM.
Taken in the same sequence, the figures for `O=C(O)C1CCCN(CCN/N=C/c2ccccc2-c2cccs2)C1` (stereo not drawn) were 8.2%, 2870 nM and 590 nM.
Take `O=C(O)C1CCCN(CCN/N=C/c2cc(F)ccc2-c2ccc(Cl)cc2)C1` (stereo not drawn): in experiment [1], the Activity is less than 5%. In addition, the IC50 in experiment [2] was 1960 nM. In addition, in experiment [3], the affinity corresponds to a Ki of 234 nM.
Taken in the same sequence, the figures for `O=C(O)C1CCCN(CCN/N=C/c2ccccc2-c2ccc(Cl)cc2Cl)C1` (stereo not drawn) were less than 5%, 61.2 nM and 8.05 nM.
